Assay results as given in publication PMC4103641 (Bioscience and Microflora, 2011).
Marks after values point to notes of the source that are not given here.

Tests used:
[1] = Metabolism of isoflavones by homogenate of germfree mouse small intestine; format: in vitro ADME; details: for Metabolized by incubation with germfree mouse small intestine (in words): 3 days anaerobically, both pH 5.0 and 7.4; for Aglycone detected after incubation against compound added / Glycoside detected after incubation against compound added: 3 days; for Hydrolysis by homogenate of germfree mouse small intestine (in words): without bacterial activity
Method in brief: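 Upper small intestine from 14-week-old male germfree BALB/cA mice, homogenised anaerobically in 9 volumes BHI broth at pH 7.4 or 5.0. Test compound added from 5 mmol/l DMSO stock. Flavone internal standard added, then 5 extractions with equal-volume butanol, redissolved in 50% ethanol. Reversed-phase ODS HPLC (30 °C, acetonitrile/water/acetic acid gradient) with 260 nm diode-array detection. Values are % detected versus added.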

human fecal suspension = test: Metabolism of isoflavones by human fecal suspensions; format: in vitro ADME; details: for Daidzein detected after incubation: substrate Daidzein; for Glycitein detected after incubation: substrate Glycitein; for Genistein detected after incubation: substrate Genistein; for 6HG detected after incubation / 6HGDG detected after incubation: substrate 6HGDG; for Tectorigenin detected after incubation: substrate Tectorigenin

Structure (SMILES): COc1cc2c(=O)c(-c3ccc(O)cc3)coc2cc1O[C@@H]1O[C@H](CO)[C@@H](O)[C@H](O)[C@H]1O [Glycitin, glycitin]
- Glycitin metabolized detected as glycitein [1]: about 65%
- Metabolized by incubation with germfree mouse small intestine (in words) [1]: completely metabolized
- Aglycone detected after incubation against compound added ([1]; pH 5.0): 65.5%
- Glycoside detected after incubation against compound added ([1]; pH 5.0): 0.0%
- Aglycone detected after incubation against compound added ([1]; pH 7.4): 62.1%
- Glycoside detected after incubation against compound added ([1]; pH 7.4): 0.0%
- Hydrolysis by homogenate of germfree mouse small intestine (in words) [1]: highly hydrolyzed

Structure (SMILES): O=c1c(-c2ccc(O)cc2)coc2cc(O)ccc12 [Daidzein, daidzein]
- Detected intact after incubation ([1]; aglycone-form substrate): More than 95%
- Daidzein detected after incubation (human fecal suspension; Mix, mixture of 10 samples): 30.1%
- Daidzein detected after incubation (human fecal suspension; fecal sample no. 1): 84.5%
- Daidzein detected after incubation (human fecal suspension; fecal sample no. 2): 90.8%
- Daidzein detected after incubation (human fecal suspension; fecal sample no. 3): 60.3%
- Daidzein detected after incubation (human fecal suspension; fecal sample no. 4): 96.4%
- Daidzein detected after incubation (human fecal suspension; fecal sample no. 5): 8.0%
- Daidzein detected after incubation (human fecal suspension; fecal sample no. 6): 0.0%
- Daidzein detected after incubation (human fecal suspension; fecal sample no. 7): 62.6%
- Daidzein detected after incubation (human fecal suspension; fecal sample no. 8): 13.9%
- Daidzein detected after incubation (human fecal suspension; fecal sample no. 9): 81.4%
- Daidzein detected after incubation (human fecal suspension; fecal sample no. 10): 8.4%

Structure (SMILES): COc1cc2c(=O)c(-c3ccc(O)cc3)coc2cc1O [Glycitein, glycitein]
- Substrate added that was resolved (in words) ([1]; aglycone-form substrate): about a half
- Substrate metabolized (human fecal suspension; all fecal samples including the mixed sample): At least 75%
- Glycitein detected after incubation (human fecal suspension; Mix, mixture of 10 samples): 8.0%
- Glycitein detected after incubation (human fecal suspension; fecal sample no. 1): 24.6^a %
- Glycitein detected after incubation (human fecal suspension; fecal sample no. 2): 17.5%
- Glycitein detected after incubation (human fecal suspension; fecal sample no. 3): 2.7%
- Glycitein detected after incubation (human fecal suspension; fecal sample no. 4): 10.7%
- Glycitein detected after incubation (human fecal suspension; fecal sample no. 5): 7.1%
- Glycitein detected after incubation (human fecal suspension; fecal sample no. 6): 0.0%
- Glycitein detected after incubation (human fecal suspension; fecal sample no. 7): 12.2%
- Glycitein detected after incubation (human fecal suspension; fecal sample no. 8): 3.2%
- Glycitein detected after incubation (human fecal suspension; fecal sample no. 9): 0.0%
- Glycitein detected after incubation (human fecal suspension; fecal sample no. 10): 5.6%

Structure (SMILES): O=c1c(-c2ccc(O)cc2)coc2cc(O)cc(O)c12 [Genistein]
- Detected intact after incubation ([1]; aglycone-form substrate): More than 95%
- Detected as intact substrate (human fecal suspension; 1 sample): 70%
- Substrate metabolized (human fecal suspension; 1 sample, incubation for 3 days): 94%
- Found intact (human fecal suspension; 2 samples): more than 90%
- Metabolites detected, including 6HG and equol (in words) (human fecal suspension; any incubates): No metabolites
- Substrate metabolized (in words) (human fecal suspension; mixed human feces): completely
- Genistein detected after incubation (human fecal suspension; Mix, mixture of 10 samples): 0.0%
- Genistein detected after incubation (human fecal suspension; fecal sample no. 1): 70.9%
- Genistein detected after incubation (human fecal suspension; fecal sample no. 2): 91.2%
- Genistein detected after incubation (human fecal suspension; fecal sample no. 3): 99.0%
- Genistein detected after incubation (human fecal suspension; fecal sample no. 4): 5.9%
- Genistein detected after incubation (human fecal suspension; fecal sample no. 5): 0.0%
- Genistein detected after incubation (human fecal suspension; fecal sample no. 6): 0.0%
- Genistein detected after incubation (human fecal suspension; fecal sample no. 7): 0.0%
- Genistein detected after incubation (human fecal suspension; fecal sample no. 8): 0.0%
- Genistein detected after incubation (human fecal suspension; fecal sample no. 9): 0.0%
- Genistein detected after incubation (human fecal suspension; fecal sample no. 10): 0.0%

Structure (SMILES): COc1c(O[C@@H]2O[C@H](CO[C@@H]3OC[C@@H](O)[C@H](O)[C@H]3O)[C@@H](O)[C@H](O)[C@H]2O)cc2occ(-c3ccc(O)cc3)c(=O)c2c1O [TGXG, Tectorigenin 7-O-xylosylglucoside]
- Substrate metabolized ([1]; pH 5.0): More than 95%
- Aglycone detected after incubation against compound added ([1]; pH 5.0): 97.1%
- Glycoside detected after incubation against compound added ([1]; pH 5.0): 4.9%
- Substrate metabolized ([1]; pH 7.4): 40%
- Aglycone detected after incubation against compound added ([1]; pH 7.4): 43.7%
- Glycoside detected after incubation against compound added ([1]; pH 7.4): 60.7%
- Hydrolysis by homogenate of germfree mouse small intestine (in words) [1]: highly hydrolyzed

Structure (SMILES): O=c1c(-c2ccc(O)cc2)coc2cc(O[C@@H]3O[C@H](CO)[C@@H](O)[C@H](O)[C@H]3O)cc(O)c12 [Genistin]
- Metabolized by incubation with germfree mouse small intestine (in words) [1]: completely metabolized
- Glycoside detected after incubation against compound added ([1]; pH 5.0): 0.0%
- Glycoside detected after incubation against compound added ([1]; pH 7.4): 0.0%
- Hydrolysis by homogenate of germfree mouse small intestine (in words) [1]: highly hydrolyzed

Structure (SMILES): O=c1c(-c2ccc(O)cc2)coc2cc(O[C@@H]3O[C@H](CO)[C@@H](O)[C@H](O)[C@H]3O)c(O[C@@H]3O[C@H](CO)[C@@H](O)[C@H](O)[C@H]3O)c(O)c12 [6HGDG, 6-hydroxygenistein 6,7-di-O-glucoside]
- Aglycone detected after incubation against compound added ([1]; pH 5.0): 0.0%
- Glycoside detected after incubation against compound added ([1]; pH 5.0): 99.4%
- Aglycone detected after incubation against compound added ([1]; pH 7.4): 0.0%
- Glycoside detected after incubation against compound added ([1]; pH 7.4): 106.2^a %
- Hydrolysis by homogenate of germfree mouse small intestine (in words) [1]: not hydrolyzed
- Metabolism by human fecal bacteria (in words) (human fecal suspension; incubation for 3 days): completely metabolized
- Metabolism by human fecal bacteria (in words) (human fecal suspension; incubation for 3 days, listed as 6-hydroxygenistein 6,7-di-O-glucoside): highly metabolized
- 6HGDG metabolized to its aglycone, 6HG (human fecal suspension; six out of 10 samples): 9 to 56%
- 6HG detected after incubation (human fecal suspension; Mix, mixture of 10 samples): 0.0%
- 6HGDG detected after incubation (human fecal suspension; Mix, mixture of 10 samples): 0.0%
- 6HG detected after incubation (human fecal suspension; fecal sample no. 1): 55.8%
- 6HGDG detected after incubation (human fecal suspension; fecal sample no. 1): 0.0^a %
- 6HG detected after incubation (human fecal suspension; fecal sample no. 2): 40.8%
- 6HGDG detected after incubation (human fecal suspension; fecal sample no. 2): 0.0%
- 6HG detected after incubation (human fecal suspension; fecal sample no. 3): 26.6%
- 6HGDG detected after incubation (human fecal suspension; fecal sample no. 3): 0.0%
- 6HG detected after incubation (human fecal suspension; fecal sample no. 4): 28.4%
- 6HGDG detected after incubation (human fecal suspension; fecal sample no. 4): 0.0%
- 6HG detected after incubation (human fecal suspension; fecal sample no. 5): 18.4%
- 6HGDG detected after incubation (human fecal suspension; fecal sample no. 5): 0.0%
- 6HG detected after incubation (human fecal suspension; fecal sample no. 6): 8.7%
- 6HGDG detected after incubation (human fecal suspension; fecal sample no. 6): 0.0%
- 6HG detected after incubation (human fecal suspension; fecal sample no. 7): 0.0%
- 6HGDG detected after incubation (human fecal suspension; fecal sample no. 7): 0.0%
- 6HG detected after incubation (human fecal suspension; fecal sample no. 8): 0.0%
- 6HGDG detected after incubation (human fecal suspension; fecal sample no. 8): 0.0%
- 6HG detected after incubation (human fecal suspension; fecal sample no. 9): 0.0%
- 6HGDG detected after incubation (human fecal suspension; fecal sample no. 9): 0.0%
- 6HG detected after incubation (human fecal suspension; fecal sample no. 10): 0.0%
- 6HGDG detected after incubation (human fecal suspension; fecal sample no. 10): 0.0%

Structure (SMILES): COc1c(O)cc2occ(-c3ccc(O)cc3)c(=O)c2c1O [Tectorigenin, tectorigenin]
- Detected intact after incubation ([1]; aglycone-form substrate): More than 95%
- Substrate metabolized (in words) (human fecal suspension; 1 fecal sample): about half
- Substrate metabolized (in words) (human fecal suspension; 8 of 10 fecal samples): metabolized completely
- Metabolite detected (in words) (human fecal suspension; mixed human feces): no metabolite was detected
- Substrate metabolized (in words) (human fecal suspension; mixed human feces): completely
- Tectorigenin detected after incubation (human fecal suspension; Mix, mixture of 10 samples): 0.0%
- Tectorigenin detected after incubation (human fecal suspension; fecal sample no. 1): 53.5%
- Tectorigenin detected after incubation (human fecal suspension; fecal sample no. 2): 2.6%
- Tectorigenin detected after incubation (human fecal suspension; fecal sample no. 3): 0.0%
- Tectorigenin detected after incubation (human fecal suspension; fecal sample no. 4): 0.0%
- Tectorigenin detected after incubation (human fecal suspension; fecal sample no. 5): 0.0%
- Tectorigenin detected after incubation (human fecal suspension; fecal sample no. 6): 0.0%
- Tectorigenin detected after incubation (human fecal suspension; fecal sample no. 7): 0.0%
- Tectorigenin detected after incubation (human fecal suspension; fecal sample no. 8): 0.0%
- Tectorigenin detected after incubation (human fecal suspension; fecal sample no. 9): 0.0%
- Tectorigenin detected after incubation (human fecal suspension; fecal sample no. 10): 0.0%

Structure (SMILES): COc1c(O[C@@H]2O[C@H](CO)[C@@H](O)[C@H](O)[C@H]2O)cc2occ(-c3ccc(O)cc3)c(=O)c2c1O [Tectoridin, tectoridin]
- Metabolized by incubation with germfree mouse small intestine (in words) [1]: completely metabolized
- Glycoside detected after incubation against compound added ([1]; pH 5.0): 0.0%
- Glycoside detected after incubation against compound added ([1]; pH 7.4): 0.0%
- Hydrolysis by homogenate of germfree mouse small intestine (in words) [1]: highly hydrolyzed
